Results as given in ChEMBL document CHEMBL4732120, “Discovery of novel PARP/PI3K dual inhibitors with high efficiency against BRCA-proficient triple negative breast cancer” (Eur J Med Chem, 2021).

How the values were obtained:
MDA-MB-468 = test: Induction of apoptosis in human MDA-MB-468 cells assessed as late apoptotic cells at 1 uM measured after 72 hrs by Annexin V-FITC/propidium iodide staining based flow cytometry (reference value: 0.78%); assay type: functional
[1] = Toxicity in Sprague-Dawley rat assessed as change in body weight at 1000 mg/kg, po administered as single dose measured on day 4 (reference value: 280 +/- 12 g); assay type: organism-based; settings: in vivo, 96 h, time 4 day
[2] = Toxicity in Sprague-Dawley rat administered as single oral dose; settings: in vivo
Method in brief: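 Sprague-Dawley rats, n = 6 (3 male, 3 female), given a single oral dose of 1000 mg/kg. Deaths and body-weight change were recorded to estimate the maximum tolerated dose.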

[3] = target: T1, Phosphatidylinositol 4,5-bisphosphate 3-kinase catalytic subunit delta isoform (Homo sapiens, UniProt O00329); test: Inhibition of PI3Kdelta (unknown origin)
T1 sequence (O00329 whole entry): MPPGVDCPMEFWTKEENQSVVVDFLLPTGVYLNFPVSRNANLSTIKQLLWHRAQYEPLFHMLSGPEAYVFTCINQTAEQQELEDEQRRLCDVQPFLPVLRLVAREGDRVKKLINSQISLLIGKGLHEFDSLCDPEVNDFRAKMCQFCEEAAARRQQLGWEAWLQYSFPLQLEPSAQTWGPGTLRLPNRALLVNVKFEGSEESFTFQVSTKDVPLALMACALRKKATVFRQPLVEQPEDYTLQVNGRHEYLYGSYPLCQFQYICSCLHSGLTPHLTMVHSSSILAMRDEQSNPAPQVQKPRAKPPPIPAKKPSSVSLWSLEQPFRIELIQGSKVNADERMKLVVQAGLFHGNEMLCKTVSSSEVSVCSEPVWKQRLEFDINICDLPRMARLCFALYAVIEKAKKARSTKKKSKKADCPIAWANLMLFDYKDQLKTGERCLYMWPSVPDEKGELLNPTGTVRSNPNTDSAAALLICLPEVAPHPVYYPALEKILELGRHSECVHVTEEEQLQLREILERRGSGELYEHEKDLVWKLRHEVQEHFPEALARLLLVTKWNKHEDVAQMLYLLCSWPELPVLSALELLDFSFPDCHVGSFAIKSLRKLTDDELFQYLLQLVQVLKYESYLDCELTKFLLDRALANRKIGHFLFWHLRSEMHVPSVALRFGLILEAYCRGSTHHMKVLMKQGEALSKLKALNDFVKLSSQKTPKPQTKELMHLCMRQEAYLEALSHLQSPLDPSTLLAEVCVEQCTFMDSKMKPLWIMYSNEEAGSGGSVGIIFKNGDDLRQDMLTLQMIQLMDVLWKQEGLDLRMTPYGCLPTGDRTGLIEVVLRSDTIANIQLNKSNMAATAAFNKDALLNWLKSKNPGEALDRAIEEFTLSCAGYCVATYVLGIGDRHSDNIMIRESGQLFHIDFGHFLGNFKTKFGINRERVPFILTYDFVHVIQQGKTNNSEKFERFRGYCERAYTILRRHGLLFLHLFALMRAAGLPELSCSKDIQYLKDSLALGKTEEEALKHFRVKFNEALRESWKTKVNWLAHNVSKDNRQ

Q: For NC(=O)c1cccc2cc(C(=O)N3CCN(c4nc(-c5cnc(NC(=O)CN6CCOCC6)cc5C(F)(F)F)nc(N5CCOCC5)n4)CC3)oc12, which Activity (MDA-MB-468) is on record?
A: 13.5%

Q: What about the Activity [1] of the same compound?
A: 272 g

Q: What about the MTD [2] of the same compound?
A: > 1000 mg/kg

Q: What about the IC50 [3] of the same compound?
A: 197 nM
